The target in this assay is Protein-arginine deiminase type-4 (Homo sapiens) (UniProt Q9UM07). Briefly: residual PAD4 activity, irreversible binding – biochemical, dialysis, BAEE substrate, colorimetric citrulline readout, mechanism study for PAD4 inhibitor project, late-stage follow-up (AID 651627). The following applies: recombinant PAD4, dialysis, at 100 µM, stronger effect = lower value. The essentials: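 System – recombinant PAD4 enzyme · Input – 0.6 µM PAD4 · Medium – Tris pH 7.6 with Ca2+ and DTT · Also added – BAEE substrate at 10 mM after dialysis · Schedule – 20 h dialysis, 15 min BAEE reaction at 37 °C · Measured by – citrulline colorimetry at 540 nm · Benchmarks – DMSO-treated enzyme without compound as reference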

SMILES strings stand for the structures.

Sequence of Protein-arginine deiminase type-4 (Homo sapiens) (Q9UM07 whole entry, looked up): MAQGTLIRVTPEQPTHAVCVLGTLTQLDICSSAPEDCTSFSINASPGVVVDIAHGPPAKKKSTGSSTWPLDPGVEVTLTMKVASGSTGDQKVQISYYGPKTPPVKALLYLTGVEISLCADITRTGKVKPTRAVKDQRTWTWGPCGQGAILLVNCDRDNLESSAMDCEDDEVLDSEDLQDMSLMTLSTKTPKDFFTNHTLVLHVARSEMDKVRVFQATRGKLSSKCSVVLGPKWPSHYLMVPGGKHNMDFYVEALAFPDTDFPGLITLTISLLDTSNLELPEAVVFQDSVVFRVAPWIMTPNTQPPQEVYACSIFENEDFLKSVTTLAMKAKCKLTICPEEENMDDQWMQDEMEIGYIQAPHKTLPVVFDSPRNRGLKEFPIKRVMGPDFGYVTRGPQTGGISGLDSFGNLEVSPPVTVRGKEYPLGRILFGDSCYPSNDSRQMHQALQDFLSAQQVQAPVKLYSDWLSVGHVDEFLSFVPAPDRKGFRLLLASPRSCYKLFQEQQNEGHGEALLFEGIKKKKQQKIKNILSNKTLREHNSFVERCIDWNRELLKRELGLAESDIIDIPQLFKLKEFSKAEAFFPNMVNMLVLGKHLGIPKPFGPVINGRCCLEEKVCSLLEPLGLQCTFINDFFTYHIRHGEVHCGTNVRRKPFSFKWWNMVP

`COC1=C(Br)C(=O)c2ncccc2C1=O`: the residual activity after dialysis is 0%.
For `NC1=CC(=O)c2ccc(-c3cccc(C(=O)O)n3)nc2C1=O`, the residual activity after dialysis is 0%.
With `COC(=O)c1cccc(-c2ccc3c(n2)C(=O)C(N)=CC3=O)n1` the figure was 13%; with `NC1=CC(=O)c2cccnc2C1=O`, 2%; with `NC1=CC(=O)c2ccc(-c3ccccn3)nc2C1=O`, 12%.

The record behind these values is PubChem BioAssay AID651627 (The Scripps Research Institute Molecular Screening Center, 2012).
